Test results reported in publication PMC3778312 (British Journal of Cancer, 2013).

Assays:
[1] = Phase 1 safety monitoring of PX-866 with docetaxel; assay type: in vivo, human
How it was run: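 Open-label dose escalation in cohorts of 6–9 patients at 4, 6 or 8 mg oral daily test compound plus docetaxel 75 mg m−2 IV every 21 days, with dexamethasone premedication. All patients receiving ≥1 dose had vital signs, labs and exams; AEs were graded by NCI CTCAE v4.02. DLTs included related grade ≥3 events, febrile grade 3/4 neutropenia, platelets <25 000 per μl and ANC <500 per μl for >7 days.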

[2] = Docetaxel plasma pharmacokinetics in patients; assay type: in vivo; conditions: human
[3] = test system: NSCLC; conditions: ref Roberts et al, 2004, Horstmann et al, 2005, Schuette et al; cited from earlier work
[4] = plasma, intravenous, 75 mg m^-2

## CC(=O)O[C@@]12CO[C@@H]1C[C@H](O)[C@@]1(C)C(=O)[C@H](O)C3=C(C)[C@@H](OC(=O)[C@H](O)[C@@H](NC(=O)OC(C)(C)C)c4ccccc4)C[C@@](O)([C@@H](OC(=O)c4ccccc4)[C@H]21)C3(C)C [docetaxel]
[1]; 18 out of 43
  patients requiring docetaxel dose reduction: 42%
[1]; PX-866 with docetaxel
  SAE related to docetaxel: ataxia: 1 N
  SAE related to docetaxel: febrile neutropenia: 1 N
  SAE related to docetaxel: mental status changes: 1 N
  SAE related to docetaxel: nausea: 2 N
  SAE related to docetaxel: pneumonia: 1 N
  SAE related to docetaxel: vomiting: 3 N
[1]; PX-866 with docetaxel, 43 patients
  gastrointestinal disorders, docetaxel-related: 79.1%
[1]; PX-866 with docetaxel, N=43
  Grade 3/4 AE related to docetaxel: anaemia: 2 N
  Grade 3/4 AE related to docetaxel: diarrhoea: 3 N
  Grade 3/4 AE related to docetaxel: leucopenia: 4 N
  Grade 3/4 AE related to docetaxel: nausea: 2 N
  Grade 3/4 AE related to docetaxel: vomiting: 3 N
[1]; after SD or better with combination, continued single-agent PX-866
  patients in whom docetaxel was discontinued due to toxicity: eight
[1]; of 18 with dose reduction
  patients requiring docetaxel dose reduction due to neutropenia: Fourteen
[2]; in vivo
  exposure in the presence of PX-866: not affected
[2]; plasma, intravenous
  AUC(0-t): 851 ng·h/mL
  MRT inf: 13.9 h
  Tmax: 0.19 h
  Vd: 2690 L
  clearance: 2570 mL/min
[2]; [4]
  AUC(0-t): 1200 ng·h/mL
  MRT inf: 15.2 h
  Tmax: 0.19 h
  Vd: 2990 L
  clearance: 2390 mL/min
[2]; plasma, intravenous, AUCINF, C2D1 (with PX-866), mean, N=35, plasma
  AUC(0-inf): 1110 ng·h/mL
[2]; plasma, intravenous, Cmax, C2D1 (with PX-866), mean, N=35, plasma
  Cmax: 539 ng/mL
[2]; plasma, intravenous, Half-life, C2D1 (with PX-866), mean, N=35, plasma
  half-life: 13.1 h
[3]
  PR rate, second-line docetaxel in NSCLC: 13%
  PR−SD rate, second-line docetaxel in NSCLC: 50%
